# Source: ChEMBL document CHEMBL1914380, “Polyalkoxybenzenes from plants. 5. Parsley seed extract in synthesis of azapodophyllotoxins featuring strong tubulin destabilizing activity in the sea urchin embryo and cell culture assays” (J Med Chem, 2011)
# pEC50, pIC50: −log10 of the molar value. Active and inactive are the calls of the source. The rule behind the calls is not given here.
# Legend:
# Paracentrotus lividus [1] = test: Antimitotic activity against Paracentrotus lividus embryo assessed as cleavage alteration treated 10 to 25 mins post fertilization followed by 45 to 60 mins before the first mitotic cycle completion by sea urchin embryo assay; type: functional
# Paracentrotus lividus [2] = test: Antimitotic activity against Paracentrotus lividus embryo assessed as cleavage arrest treated 10 to 25 mins post fertilization followed by 45 to 60 mins before the first mitotic cycle completion by sea urchin embryo assay; type: functional
# Paracentrotus lividus [3] = test: Antimitotic activity against Paracentrotus lividus embryo assessed as embryo spinning treated 10 to 25 mins post fertilization followed by 45 to 60 mins before the first mitotic cycle completion by sea urchin embryo assay; type: functional
# Paracentrotus lividus [4] = test: Antimitotic activity against Paracentrotus lividus embryo assessed as cleavage arrest up to 4 uM […] followed by 45 to 60 mins before the first mitotic cycle completion by sea urchin embryo assay; type: functional, organism-based
# Paracentrotus lividus [5] = test: Antimitotic activity against Paracentrotus lividus embryo assessed as cleavage alteration up to 4 uM […] followed by 45 to 60 mins before the first mitotic cycle completion by sea urchin embryo assay; type: functional, organism-based
# Paracentrotus lividus [6] = test: Antimitotic activity against Paracentrotus lividus embryo assessed as embryo spinning up to 4 uM […] followed by 45 to 60 mins before the first mitotic cycle completion by sea urchin embryo assay; type: functional, organism-based
# A549 [7] = test: Cytotoxicity against human A549 cells assessed as cell viability after 24 hrs by MTT assay; type: functional, cell-based; conditions: A549, 24 h
# How it was run: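 A549 human lung carcinoma cells; growth inhibition measured by MTT assay. IC50 derived from dose-response curves, mean ± SD of three independent experiments.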
# A549 [8] = test: Inhibition of microtubule polymerization in human A549 cells assessed as total disruption of interphase microtubule network at > 5 uM after 8 hrs by immunofluorescence microscopy; type: cell-based
# A549 [9] = test: Cell cycle arrest in human A549 cells assessed as accumulation of cells in G2/M phase after 24 hrs by propidium iodide staining-based flow cytometry; type: functional; conditions: A549, 24 h
# A549 [10] = test: Inhibition of microtubule polymerization in human A549 cells assessed as total disruption of interphase microtubule network at 0.1 uM after 8 hrs by immunofluorescence microscopy; type: cell-based
# How it was run: (§1)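 A549 cells incubated 8 h with compound at 0.1, 0.5, 1 and 5 μM; DMSO vehicle as negative control. Microtubules labelled by indirect immunofluorescence and examined by fluorescence microscopy. Value is the concentration giving total interphase microtubule disassembly, from three independent experiments.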
# A549 [11] = test: Inhibition of microtubule polymerization in human A549 cells assessed as total disruption of interphase microtubule network at 0.5 uM after 8 hrs by immunofluorescence microscopy; type: cell-based; how it was run: as §1
# A549 [12] = test: Inhibition of microtubule polymerization in human A549 cells assessed as total disruption of interphase microtubule network at 5 uM after 8 hrs by immunofluorescence microscopy; type: cell-based; how it was run: as §1
# A549 [13] = test: Inhibition of microtubule polymerization in human A549 cells assessed as total disruption of interphase microtubule network at 1 uM after 8 hrs by immunofluorescence microscopy; type: cell-based; how it was run: as §1
# A549 [14] = test: Induction of apoptosis in human A549 cells assessed as early apoptotic cells at 10 to 100 nM after 48 hrs by annexin-V FITC/7-ADD staining-based flow cytometric analysis; type: functional, cell-based
# A549 [15] = test: Induction of apoptosis in human A549 cells assessed as late apoptotic cells at 10 to 100 nM after 48 hrs by annexin-V FITC/7-ADD staining-based flow cytometric analysis; type: functional, cell-based
# A549 [16] = test: Induction of apoptosis in human A549 cells assessed as necrotic cells at 10 to 100 nM after 48 hrs by annexin-V FITC/7-ADD staining-based flow cytometric analysis; type: functional, cell-based
# P388 = test: Cytotoxicity against mouse P388 cells assessed as cell viability after 48 hrs by trypan blue exclusion assay; type: functional, cell-based; conditions: P388, 48 h
# Paracentrotus lividus [17] = test: Antimitotic activity against Paracentrotus lividus embryo assessed as formation of tuberculate egg at 100 nM after 6 hrs post fertilization by microscopic analysis; type: functional, organism-based
# Paracentrotus lividus [18] = test: Antimitotic activity against Paracentrotus lividus embryo assessed as cleavage alteration at 10 nM after 6 hrs post fertilization by microscopic analysis; type: functional, organism-based
Compound,EC (Paracentrotus lividus [1]) [nM],EC (Paracentrotus lividus [2]) [nM],EC (Paracentrotus lividus [3]) [nM],pIC50 (A549 [7]),other results
COc1cc([C@H]2C3=C(COC3=O)Nc3cc4c(cc32)OCO4)cc2c1OCO2,5,50,–,–,–
COc1cc(-c2c3c(nc4c5c(ccc24)CCC5)COC3=O)cc2c1OCO2,100,>4000,>5000,–,–
COc1cc(C2C3=C(COC3=O)Nc3cc4c(cc32)OCO4)c(OC)c2c1OCO2 (stereo not drawn),1000,2000,>5000,–,–
COc1cc(C2C3=C(COC3=O)Nc3[nH]ncc32)cc(OC)c1OC (stereo not drawn),–,–,–,–,Activity (Paracentrotus lividus [4]): inactive; Activity (Paracentrotus lividus [5]): inactive; Activity (Paracentrotus lividus [6]): inactive
COc1cc(-c2c3c(nc4c5c(ccc24)CCCC5)COC3=O)cc2c1OCO2,200,2000,5000,–,–
OC1=C2C(=Nc3cc4c(cc3C2c2ccccc2)OCO4)CO1 (stereo not drawn),5,20,100,7.20,–
COc1cc(C2C3=C(COC3=O)Nc3[nH]nc(C)c32)c(OC)c2c1OCO2 (stereo not drawn),–,–,–,–,Activity (Paracentrotus lividus [4]): inactive; Activity (Paracentrotus lividus [5]): inactive; Activity (Paracentrotus lividus [6]): inactive
COc1c(C2C3=C(COC3=O)Nc3cc4c(cc32)OCO4)cc2c(c1OC)OCO2 (stereo not drawn),100,500,4000,–,–
COc1cc(C2C3=C(COC3=O)Nc3cc4c(c(OC)c32)OCO4)cc2c1OCO2 (stereo not drawn),50,500,2000,6.53,inhibition (A549 [8]): Active
COc1c(C2C3=C(COC3=O)Nc3cn(C)nc32)cc2c(c1OC)OCO2 (stereo not drawn),–,–,–,–,Activity (Paracentrotus lividus [4]): inactive; Activity (Paracentrotus lividus [5]): inactive; Activity (Paracentrotus lividus [6]): inactive
COc1cc(C2C3=C(COC3=O)Nc3cc4c(cc32)OCCO4)cc2c1OCO2 (stereo not drawn),5,50,100,7.19,pEC50 (A549 [9]): 6.92; inhibition (A549 [10]): Active; inhibition (A549 [11]): Active; inhibition (A549 [12]): Active; inhibition (A549 [13]): Active
COc1cccc(C2C3=C(O)OCC3=Nc3cc4c(cc32)OCO4)c1 (stereo not drawn),5,20,100,–,–
COc1cc(C2C3=C(COC3=O)Nc3c2ccc2c3CCCC2)cc2c1OCO2 (stereo not drawn),5,50,100,6.80,–
COC(=O)Nc1nc2cc(C(=O)c3cccs3)ccc2[nH]1,–,–,–,–,Activity (A549 [14]): Active; Activity (A549 [15]): inactive; Activity (A549 [16]): Active
COc1ccc(C2C3=C(COC3=O)Nc3cc4c(c(OC)c32)OCO4)cc1 (stereo not drawn),2000,>2000,>2000,–,–
COc1cc(C2C3=C(COC3=O)Nc3cc4c(cc32)OCO4)c(OC)c(OC)c1OC (stereo not drawn),1000,4000,>10000,6.52,inhibition (A549 [10]): Active; inhibition (A549 [11]): Active; inhibition (A549 [12]): Active; inhibition (A549 [13]): Active
COc1cc(C2C3=C(COC3=O)Nc3[nH]nc(C)c32)cc(OC)c1OC (stereo not drawn),–,–,–,–,Activity (Paracentrotus lividus [4]): inactive; Activity (Paracentrotus lividus [5]): inactive; Activity (Paracentrotus lividus [6]): inactive
COc1ccc(C2C3=C(O)OCC3=Nc3cc4c(cc32)OCO4)cc1 (stereo not drawn),50,200,2000,< 5.49,–

Compound,EC (Paracentrotus lividus [1]) [nM],EC (Paracentrotus lividus [2]) [nM],EC (Paracentrotus lividus [3]) [nM],pIC50 (A549 [7]),other results
COc1cc(C2C3=C(COC3=O)Nc3cc4c(cc32)CCC4)cc2c1OCO2 (stereo not drawn),2,20,50,6.58,inhibition (A549 [10]): Active; inhibition (A549 [11]): Active; inhibition (A549 [12]): Active; inhibition (A549 [13]): Active
COc1ccc(C2C3=C(COC3=O)Nc3[nH]ncc32)cc1 (stereo not drawn),–,–,–,–,Activity (Paracentrotus lividus [4]): inactive; Activity (Paracentrotus lividus [5]): inactive; Activity (Paracentrotus lividus [6]): inactive
COc1ccc(C2C3=C(COC3=O)Nc3cc4c(cc32)OCO4)cc1OC (stereo not drawn),5,100,2000,6.23,pEC50 (A549 [9]): 6.64; pIC50 (P388): 6.88; inhibition (A549 [10]): Active; inhibition (A549 [11]): Active; inhibition (A549 [12]): Active; inhibition (A549 [13]): Active
COc1cc(C2C3=C(COC3=O)Nc3ccccc32)cc2c1OCO2 (stereo not drawn),20,200,2000,6.27,inhibition (A549 [8]): Active
COc1cc(C2C3=C(O)OCC3=Nc3cc4c(cc32)OCCO4)cc(OC)c1OC (stereo not drawn),200,1000,1000,8.04,inhibition (A549 [10]): Active; inhibition (A549 [11]): Active; inhibition (A549 [12]): Active; inhibition (A549 [13]): Active
COc1cc(C2C3=C(COC3=O)Nc3cn(C)nc32)cc(OC)c1OC (stereo not drawn),–,–,–,–,Activity (Paracentrotus lividus [4]): inactive; Activity (Paracentrotus lividus [5]): inactive; Activity (Paracentrotus lividus [6]): inactive
O=C1OCC2=C1C(c1ccc3c(c1)OCO3)c1c(ccc3ccccc13)N2 (stereo not drawn),>4000,>4000,>4000,–,–
COc1cc(C2C3=C(COC3=O)Nc3cc4c(cc32)OCO4)cc2c1OCO2 (racemic),5,50,50,7.26,Activity (Paracentrotus lividus [17]): Active; inhibition (A549 [10]): Active; Activity (Paracentrotus lividus [18]): Active; inhibition (A549 [11]): Active; inhibition (A549 [12]): Active; inhibition (A549 [13]): Active
COc1c(C2C3=C(COC3=O)Nc3[nH]nc(C)c32)cc2c(c1OC)OCO2 (stereo not drawn),–,–,–,–,Activity (Paracentrotus lividus [4]): inactive; Activity (Paracentrotus lividus [5]): inactive; Activity (Paracentrotus lividus [6]): inactive
COc1cc(OC)cc(C2C3=C(COC3=O)Nc3cc(OC)ccc32)c1 (stereo not drawn),2,10,200,–,–
COc1cc(C2C3=C(COC3=O)Nc3cn(C)nc32)cc2c1OCO2 (stereo not drawn),–,–,–,–,Activity (Paracentrotus lividus [4]): inactive; Activity (Paracentrotus lividus [5]): inactive; Activity (Paracentrotus lividus [6]): inactive
COc1cc(C2C3=C(COC3=O)Nc3cn(C)nc32)c(OC)c2c1OCO2 (stereo not drawn),–,–,–,–,Activity (Paracentrotus lividus [4]): inactive; Activity (Paracentrotus lividus [5]): inactive; Activity (Paracentrotus lividus [6]): inactive
COc1cc([C@@H]2C3=C(COC3=O)Nc3cc4c(cc32)OCO4)cc2c1OCO2,50,200,50,–,–
COc1cc(C2C3=C(COC3=O)Nc3cc4c(cc32)OCO4)cc(OC)c1OC (stereo not drawn),50,500,2000,8.57,pEC50 (A549 [9]): 7.79; Activity (A549 [14]): Active; inhibition (A549 [10]): Active; inhibition (A549 [11]): Active; Activity (A549 [15]): inactive; Activity (A549 [16]): Active; inhibition (A549 [12]): Active; inhibition (A549 [13]): Active
COc1cc(-c2c3c(nc4cc5c(cc24)CCC5)COC3=O)cc2c1OCO2,100,1000,>5000,–,–
OC1=C2C(=Nc3cc4c(cc3C2c2ccc3c(c2)OCO3)OCO4)CO1 (stereo not drawn),10,50,200,–,–
COc1cc(C2C3=C(COC3=O)Nc3cc4c(c(OC)c32)OCO4)cc(OC)c1OC (stereo not drawn),2000,>2000,>2000,6.54,inhibition (A549 [10]): Active; inhibition (A549 [11]): Active; inhibition (A549 [12]): Active; inhibition (A549 [13]): Active
COc1ccc2c(c1)C(c1cc(OC)c3c(c1)OCO3)C1=C(COC1=O)N2 (stereo not drawn),10,50,500,6.55,inhibition (A549 [10]): Active; inhibition (A549 [11]): Active; inhibition (A549 [12]): Active; inhibition (A549 [13]): Active
